Source: ChEMBL document CHEMBL1141351, “Inhibitors of osteoclast differentiation from Cephalotaxus koreana” (J Nat Prod, 2007)
pIC50: −log10 of the molar value.

What was measured:
Osteoclast [1] = assay: Inhibition of ICR mouse osteoclast differentiation at 1.0 ug/mL; type: functional
Procedure, shortened: (§1)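 Co-culture of bone marrow cells (femora, 6-week-old ddY mice; 2.5×10^5 cells/cm²) with calvarial osteoblastic cells (newborn ICR mice, collagenase digestion; 4 × 10⁴ cells/cm²) in α-MEM/10% FBS with 1,25(OH)₂D₃ (1 × 10⁻⁸ M) and dexamethasone (1 × 10⁻⁷ M). DMSO stocks (2 mg/mL) were filter-sterilized and added at 0.1 or 1.0 μg/mL. Medium was changed every 2 days. On day 6, cells were formaldehyde-fixed and TRAP-stained. TRAP(+) multinucleated cells with >6–7 nuclei were counted. Results are % inhibition versus control, as mean ± SD of three replicates, with Student's t-test.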

Osteoclast [2] = assay: Inhibition of ICR mouse osteoclast differentiation at 0.1 ug/mL; type: functional; procedure, shortened: as §1
Osteoclast [3] = assay: Induction of mouse osteoclast apoptosis; type: functional, cell-based

| SMILES | inhibition at 1 µg/mL (Osteoclast [1]) [%] | inhibition at 0.1 µg/mL (Osteoclast [2]) [%] | pIC50 (Osteoclast [3]) |
| --- | --- | --- | --- |
| O=c1cc(-c2ccc(O)cc2)oc2c(O)c(O)cc(O[C@@H]3O[C@H](CO)[C@@H](O)[C@H](O)[C@H]3O)c12 | 86 | 63 |  |
| CC(=O)OC[C@H]1O[C@@H](Oc2c(-c3ccc(O)c(O)c3)oc3cc(O)cc(O)c3c2=O)[C@H](O)[C@@H](O)[C@@H]1O | 65 | 51 |  |
| C[C@H]1O[C@@H](OC[C@H]2O[C@@H](Oc3c(-c4ccc(O)cc4)oc4cc(O)cc(O)c4c3=O)[C@H](O)[C@@H](O)[C@@H]2O)[C@@H](O)[C@@H](O)[C@@H]1O | 85 | 68 |  |
| COc1ccc(-c2oc3cc(O)cc(O)c3c(=O)c2O[C@@H]2O[C@H](CO[C@@H]3O[C@H](C)[C@@H](O)[C@H](O)[C@@H]3O)[C@@H](O)[C@H](O)[C@H]2O)cc1O | 63 | 40 |  |
| O=c1cc(-c2ccc(O)cc2)oc2cc(O)cc(O)c12 [APIGENIN] | 65 | 45 |  |
| O=c1c(O)c(-c2ccc(O)cc2)oc2cc(O)cc(O)c12 [KAEMPFEROL] |  |  | 5.80 |
| O=c1c(O)c(-c2ccc(O)c(O)c2)oc2cc(O)cc(O)c12 [QUERCETIN] |  |  | 5.28 |
| C[C@@H]1O[C@@H](Oc2c(-c3ccc(O)c(O)c3)oc3cc(O)cc(O)c3c2=O)[C@H](O)[C@H](O)[C@H]1O [QUERCITRIN] | 67 | 56 |  |
